As a reminder, the LD50 is the dose expected to kill half of the subjects tested. Lower therefore signals a more toxic substance.

Data set [1] is described as follows: Acute toxicity in po dosed Kunming mouse administered as single dose measured for 7 days. In kind it is organism-based. The note with it: in vivo, time 7 day. The method, boiled down: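 Kunming mice each received one oral dose at 250, 500, 750 or 1000 mg·kg^-1 and were closely monitored for 7 days. The median lethal dose (LD50) was estimated from this single-dose experiment.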

Data set [2] concerns Mus musculus. Kind of data set: Antidiabetic activity in KK-Ay mouse assessed as effect on insulin level at 50 mg/kg, […] by ELISA (reference value: 226 +/- 15.5 mU/l). The data set is classed as functional.
Data set [3] deals with Mus musculus. Kind of data set: Antidiabetic activity in KK-Ay mouse assessed as effect on insulin level at 100 mg/kg, […] by ELISA (reference value: 226 +/- 15.5 mU/l). In kind it is functional.
Data set [4] concerns Mus musculus. Kind of data set: Antidiabetic activity in KK-Ay mouse assessed as effect on cholesterol level at 50 mg/kg, […] by ELISA (reference value: 7.38 +/- 1.03 mM). In kind it is functional. For orientation: ELISA stands for enzyme-linked immunosorbent assay.
Data set [5] can be described thus: Effect on high fat diet-fed KK-Ay mouse model of obesity and diabetes assessed as food intake at 50 mg/kg, po (reference value: 5.67 +/- 0.55 g/day). In kind it is ADME, organism-based. The note with it: in vivo. The method in brief: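 KK-Ay mice on lipogenic diet, with C57BL/6J mice as normal controls, dosed orally at 50 or 100 mg/kg (test) or 5 mg/kg (RGZ). Food intake (g/day), water intake (mL/day) and body weight recorded before and after treatment; body weight gain calculated. Mean±SD, 8-9 mice per group.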

Consider `CCCC[C@@H]1[C@H]2CCCN3CCC[C@@H](CN1S(=O)(=O)c1ccc(C(F)(F)F)cc1)[C@@H]23`, for which, in data set [1], the 50% lethal dose (LD50) at 168 h is 1000 mg/kg. In addition, the Activity in data set [2] turned out to be 177 mU/L; in data set [3], 128 mU/L; in data set [4] it was 7.05 mM; in data set [5], 5.2 g/day.

For the origin of these results see ChEMBL document CHEMBL4818983, “Structure-activity relationship and hypoglycemic activity of tricyclic matrines with advantage of treating diabetic nephropathy” (Eur J Med Chem, 2020).
